# Test results reported in ChEMBL document CHEMBL1649235, “The proteasome inhibitor epoxomicin has potent Plasmodium falciparum gametocytocidal activity” (Antimicrob Agents Chemother, 2009).
# The source made the active and inactive calls. The rule behind the calls is not given here.
# How the values were obtained:
# Plasmodium falciparum [1] = assay: Antimicrobial activity against Plasmodium falciparum 3D7 assessed as stage 3 gametocytes per 1000 RBCs at 100 uM after 2 days by Giemsa staining relative to control; assay type: functional
# In short: (§1)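 3D7 cultures holding asexual parasites and gametocytes, gametocytogenesis induced per Ifediba and Vanderberg. Inhibitor at 100 µM or DMSO carrier for 24 h in a sealed chamber (90% N2, 5% CO2, 5% O2) at 37°C. Fed daily with RPMI 1640, hypoxanthine (10 mg liter−1) and 10% human serum. Gametocytes per 1,000 RBCs counted and staged on Giemsa smears 2 days after treatment.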
# Plasmodium falciparum [2] = assay: Antimicrobial activity against Plasmodium falciparum 3D7 assessed as stage 3 gametocyte per 1000 RBCs at 100 uM after 5 days by Giemsa staining relative to control; assay type: functional
# In short: (§2)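 Gametocyte cultures of strain 3D7, 8 days after setup, exposed 24 h to inhibitor at 100 µM or an equal amount of DMSO. Kept at 37°C under 90% N2/5% CO2/5% O2 and fed daily with RPMI 1640, hypoxanthine and 10% human serum. Gametocytes per 1,000 RBCs scored by stage (II–V) on Giemsa-stained smears.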
# Plasmodium falciparum [3] = assay: Antimicrobial activity against Plasmodium falciparum 3D7 assessed as stage 5 gametocyte per 1000 RBCs at 100 uM after 5 days by Giemsa staining relative to control; assay type: functional; in short: as §2
# Plasmodium falciparum [4] = assay: Antimicrobial activity against Plasmodium falciparum 3D7 assessed as stage 4 gametocyte per 1000 RBCs at 100 uM after 5 days by Giemsa staining relative to control; assay type: functional; in short: as §2
# Plasmodium falciparum [5] = assay: Antimicrobial activity against Plasmodium falciparum 3D7 assessed as stage 2 gametocytes per 1000 RBCs at 100 uM after 2 days by Giemsa staining relative to control; assay type: functional; in short: as §1
# Plasmodium falciparum [6] = assay: Antimicrobial activity against asexual stage of Plasmodium falciparum 3D7 assessed as reduction in parasite count at 100 uM after 24 hrs by Giemsa staining; assay type: functional, organism-based
# In short: (§3)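 3D7 cultures containing asexual stages and gametocytes incubated 24 h with inhibitor at 100 µM or DMSO carrier, at 37°C in a sealed chamber (90% N2, 5% CO2, 5% O2), fed with RPMI 1640, hypoxanthine and 10% human serum. Asexual parasites and gametocytes assessed on Giemsa-stained smears.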
# Plasmodium falciparum [7] = assay: Antimicrobial activity against Plasmodium falciparum 3D7 assessed as stage 4 gametocytes per 1000 RBCs at 100 uM after 2 days by Giemsa staining relative to control; assay type: functional; in short: as §1
# Plasmodium falciparum [8] = assay: Antimicrobial activity against gametocyte stage of Plasmodium falciparum 3D7 after 24 hrs; assay type: functional, organism-based; details: 3D7, 24 h
# In short: (§4)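 Mixed asexual/gametocyte 3D7 cultures (mainly stage II–III gametocytes) exposed 24 h to serial dilutions (10 nM to 1 µM) or DMSO carrier at 37°C under low-oxygen gas. Asexual parasites and gametocytes counted on Giemsa smears and expressed as percent of DMSO control. IC50 calculated from the 24-h time point.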
# Plasmodium falciparum [9] = assay: Antimicrobial activity against asexual stage of Plasmodium falciparum 3D7 after 24 hrs; assay type: functional, organism-based; details: 3D7, 24 h; in short: as §4
# [10] = Cytotoxicity against human A549 cells assessed as viable cells at 1 uM by MTS assay in presence of 10% fetal calf serum; assay type: cell-based; details: read-out: Activity
# In short: (§5)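 NIH-3T3 mouse fibroblasts or A549 human lung epithelial cells (1 × 104 to 5 × 10^4 per well) in DMEM with 10% FCS. Viability read by MTS tetrazolium reduction as absorbance.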
# Plasmodium falciparum [11] = assay: Antimicrobial activity against gametocyte stage of Plasmodium falciparum 3D7 assessed as reduction in parasite count at 100 nM after 24 hrs by Giemsa staining; assay type: functional; parameters: scale not given: the % may be the effect or the level left; in short: as §4
# Plasmodium falciparum [12] = assay: Antimicrobial activity against asexual stage of Plasmodium falciparum 3D7 assessed as reduction in parasite count at 100 nM after 24 hrs by Giemsa staining; assay type: functional; parameters: scale not given: the % may be the effect or the level left; in short: as §4
# Plasmodium falciparum [13] = assay: Antimicrobial activity against asexual stage of Plasmodium falciparum 3D7 assessed as reduction in parasite count at 1uM after 24 hrs by Giemsa staining; assay type: functional; parameters: scale not given: the % may be the effect or the level left; in short: as §4
# Plasmodium falciparum [14] = assay: Antimicrobial activity against gametocyte stage of Plasmodium falciparum 3D7 assessed as reduction in parasite count at 1 uM after 24 hrs by Giemsa staining; assay type: functional; parameters: scale not given: the % may be the effect or the level left; in short: as §4
# [15] = Cytotoxicity against mouse 3T3 cells assessed as viable cells at 1 uM by MTS assay in presence of 10% fetal calf serum; assay type: cell-based; details: 3T3 cells (NIH3T3), read-out: Activity; in short: as §5
# Plasmodium falciparum [16] = assay: Antimicrobial activity against Plasmodium falciparum 3D7 assessed as gametocytes per 1000 RBCs at 100 uM after 2 days by Giemsa staining relative to control; assay type: functional; in short: as §1
# Plasmodium falciparum [17] = assay: Antimicrobial activity against asexual stage of Plasmodium falciparum 3D7 at 100 uM after 24 hrs by Giemsa staining; assay type: functional, organism-based; in short: as §3
# Plasmodium falciparum [18] = assay: Antimicrobial activity against gametocyte stage of Plasmodium falciparum 3D7 at 100 uM after 24 hrs by Giemsa staining; assay type: functional, organism-based; in short: as §3
structure (smiles),measurement,setting,value
CCOC(=O)[C@H]1O[C@@H]1C(=O)N[C@@H](CC(C)C)C(=O)NCCC(C)C [ALOXISTATIN],Activity,Plasmodium falciparum [1],18%
same,Activity,Plasmodium falciparum [2],22%
same,Activity,Plasmodium falciparum [3],10%
same,Activity,Plasmodium falciparum [4],68%
same,Activity,Plasmodium falciparum [5],72%
same,Activity,Plasmodium falciparum [6],Active
same,Activity,Plasmodium falciparum [7],10%
CC[C@H](C)[C@H](NC(=O)[C@H]([C@@H](C)CC)N(C)C(C)=O)C(=O)N[C@H](C(=O)N[C@@H](CC(C)C)C(=O)[C@@]1(C)CO1)[C@@H](C)O [EPOXOMYCIN],IC50,Plasmodium falciparum [8],54 nM
same,IC50,Plasmodium falciparum [9],41 nM
same,viability at 1 µM,[10],80%
same,Activity,Plasmodium falciparum [11],77%
same,Activity,Plasmodium falciparum [12],86%
same,Activity,Plasmodium falciparum [13],86%
same,Activity,Plasmodium falciparum [14],77%
same,viability at 1 µM,[15],80%
Cc1ccc(S(=O)(=O)N[C@@H](Cc2ccccc2)C(=O)CCl)cc1 [TPCK],Activity,Plasmodium falciparum [16],21%
same,Activity,Plasmodium falciparum [17],inactive
same,Activity,Plasmodium falciparum [18],inactive
